Calls of active or inactive are those of the source. The calls are words filed in the database; no cut-off is given here.
Assays:
[1] = Neurotoxicity in Sprague-Dawley rat at 30 mg/kg, po measured after 4 hrs by rotarod test; assay type: toxicity, organism-based; conditions: in vivo
In short: (§1)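 Rat neurotoxicity after i.p. or p.o. dosing was scored as animals impaired / animals tested at each time point. For p.o. dosing, TD50 was obtained by probit analysis.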

Mus musculus [2] = assay: Anticonvulsant activity in CF-1 mouse model of maximal electroshock-induced seizure assessed as suppression of tonic hind limb extension at 30 mg/kg, ip measured at 0.5 hrs post dose; assay type: functional, organism-based
In short: (§2)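 Mice dosed i.p. and given maximal electroshock at 50 mA. Read-out is protection, reported as number protected / number tested at 0.25, 0.5, 1 and 4 h after dosing.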

Mus musculus [3] = assay: Anticonvulsant activity in CF-1 mouse model of maximal electroshock-induced seizure assessed as suppression of tonic hind limb extension at 300 mg/kg, ip measured at 4 hrs post dose; assay type: functional, organism-based; in short: as §2
[4] = Mutagenicity in Salmonella typhimurium TA1535 assessed as mutagenicity index at 50 to 500 ug/plate preincubated for 30 mins followed by top agar addition and measured after 48 hrs in presence of liver S9 fraction by Ames test; assay type: toxicity, subcellular; conditions: salmonella enterica subsp. enterica serovar typhimurium, s9, 48 h
In short: (§3)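 Ames plate incorporation in S. typhimurium TA100 or TA1535, with or without S9. Overnight culture, compound in DMSO (50–500 µg per plate) and buffer or S9 mix preincubated 30 min at 37 °C, then top agar on glucose minimal agar. Incubated 48 h at 37 °C, revertants counted in triplicate. Vehicle negative control; NaN3 (−S9) and 2AA (+S9) positive controls. MI = revertants with compound / negative-control revertants; MI ≥ 2 with dose-response counts as positive.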

[5] = Neurotoxicity in CF-1 mouse at 100 mg/kg, ip measured after 0.5 hrs by rotarod test; assay type: toxicity, organism-based; conditions: in vivo
In short: (§4)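 Mice dosed i.p. were placed on a 1 in. knurled rod turning at 6 rpm. Toxicity was scored as failure to keep balance for at least 1 min, i.e. falling off three or more times. Results are reported as animals showing toxicity / animals tested at each time point.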

Salmonella typhimurium [6] = assay: Antimutagenic activity against Salmonella typhimurium TA100 assessed as inhibition of NaN3-induced mutation at 250 ug/plate preincubated for 30 mins followed by top agar addition and measured after 48 hrs in presence of liver S9 fraction by Ames test relative to control; assay type: organism-based; conditions: salmonella enterica subsp. enterica serovar typhimurium, s9, 48 h
Mus musculus [7] = assay: Anticonvulsant activity in CF-1 mouse model of maximal electroshock-induced seizure assessed as suppression of tonic hind limb extension at 100 mg/kg, ip measured at 4 hrs post dose; assay type: functional, organism-based; in short: as §2
Mus musculus [8] = assay: Anticonvulsant activity in CF-1 mouse model of maximal electroshock-induced seizure assessed as suppression of tonic hind limb extension at 30 mg/kg, ip measured at 4 hrs post dose; assay type: functional, organism-based; in short: as §2
[9] = Retention time of the compound in rat liver microsomes by LC-MS/MS analysis; assay type: ADME, Microsome
[10] = Neurotoxicity in Sprague-Dawley rat at 30 mg/kg, po measured after 0.25 hrs by rotarod test; assay type: toxicity, organism-based; conditions: in vivo; in short: as §1
[11] = Neurotoxicity in CF-1 mouse at 30 mg/kg, ip measured after 4 hrs by rotarod test; assay type: toxicity, organism-based; conditions: in vivo; in short: as §4
Salmonella typhimurium [12] = assay: Antimutagenic activity against Salmonella typhimurium TA1535 assessed as inhibition of NaN3-induced mutation at 100 ug/plate preincubated for 30 mins followed by top agar addition and measured after 48 hrs in presence of liver S9 fraction by Ames test relative to control; assay type: organism-based; conditions: salmonella enterica subsp. enterica serovar typhimurium, s9, 48 h
Mus musculus [13] = assay: Anticonvulsant activity in CF-1 mouse model of subcutaneous pentylenetetrazole-induced seizure assessed as reduction in convulsions at 100 mg/kg, ip measured at 4 hrs post dose; assay type: functional, organism-based
In short: (§5)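 Mice dosed i.p., then given pentylenetetrazole 85 mg/kg in 0.9% NaCl s.c. into the posterior midline of the neck. Seizures watched for at least 30 min. Scored as protected / tested at 0.5 and 4 h.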

Rattus norvegicus = assay: Anticonvulsant activity in Sprague-Dawley rat model of maximal electroshock-induced seizure assessed as suppression of tonic hind limb extension at 30 mg/kg, po measured at 2 hrs post dose; assay type: functional, organism-based
In short: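 Rats given 30 mg/kg p.o. and tested by maximal electroshock at 150 mA. Scored as number protected / number tested (4 per group) at 0.25, 0.5, 1, 2 and 4 h after dosing.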

[14] = Neurotoxicity in CF-1 mouse at 100 mg/kg, ip measured after 4 hrs by rotarod test; assay type: toxicity, organism-based; conditions: in vivo; in short: as §4
[15] = Neurotoxicity in Sprague-Dawley rat at 100 mg/kg, ip measured after 0.5 hrs by rotarod test; assay type: toxicity, organism-based; conditions: in vivo; in short: as §1
[16] = Neurotoxicity in CF-1 mouse at 300 mg/kg, ip measured after 4 hrs by rotarod test; assay type: toxicity, organism-based; conditions: in vivo; in short: as §4
[17] = Mutagenicity in Salmonella typhimurium TA100 assessed as mutagenicity index at 50 to 500 ug/plate preincubated for 30 mins followed by top agar addition and measured after 48 hrs in absence of liver S9 fraction by Ames test; assay type: toxicity; conditions: salmonella enterica subsp. enterica serovar typhimurium, s9, 48 h; in short: as §3
[18] = Neurotoxicity in Sprague-Dawley rat at 30 mg/kg, po measured after 2 hrs by rotarod test; assay type: toxicity, organism-based; conditions: in vivo; in short: as §1
Mus musculus [19] = assay: Anticonvulsant activity in CF-1 mouse model of subcutaneous pentylenetetrazole-induced seizure assessed as reduction in convulsions at 300 mg/kg, ip measured at 4 hrs post dose; assay type: functional, organism-based; in short: as §5
Salmonella typhimurium [20] = assay: Antimutagenic activity against Salmonella typhimurium TA100 assessed as inhibition of NaN3-induced mutation at 50 ug/plate preincubated for 30 mins followed by top agar addition and measured after 48 hrs in presence of liver S9 fraction by Ames test relative to control; assay type: organism-based; conditions: salmonella enterica subsp. enterica serovar typhimurium, s9, 48 h
Mus musculus [21] = assay: Anticonvulsant activity in CF-1 mouse model of subcutaneous pentylenetetrazole-induced seizure assessed as reduction in convulsions at 300 mg/kg, ip measured at 0.5 hrs post dose; assay type: functional, organism-based; in short: as §5
Salmonella typhimurium [22] = assay: Antimutagenic activity against Salmonella typhimurium TA1535 assessed as inhibition of NaN3-induced mutation at 500 ug/plate preincubated for 30 mins followed by top agar addition and measured after 48 hrs in presence of liver S9 fraction by Ames test relative to control; assay type: organism-based; conditions: salmonella enterica subsp. enterica serovar typhimurium, s9, 48 h
[23] = Neurotoxicity in Sprague-Dawley rat at 30 mg/kg, po measured after 1 hr by rotarod test; assay type: toxicity, organism-based; conditions: in vivo; in short: as §1
[24] = Neurotoxicity in CF-1 mouse at 100 mg/kg, ip measured after 1 hr by rotarod test; assay type: toxicity, organism-based; conditions: in vivo; in short: as §4
Salmonella typhimurium [25] = assay: Antimutagenic activity against Salmonella typhimurium TA100 assessed as inhibition of NaN3-induced mutation at 500 ug/plate preincubated for 30 mins followed by top agar addition and measured after 48 hrs in presence of liver S9 fraction by Ames test relative to control; assay type: organism-based; conditions: salmonella enterica subsp. enterica serovar typhimurium, s9, 48 h
Mus musculus [26] = assay: Anticonvulsant activity in CF-1 mouse model of subcutaneous pentylenetetrazole-induced seizure assessed as reduction in convulsions at 30 mg/kg, ip measured at 0.5 hrs post dose; assay type: functional, organism-based; in short: as §5
Mus musculus [27] = assay: Anticonvulsant activity in CF-1 mouse model of maximal electroshock-induced seizure assessed as suppression of tonic hind limb extension at 100 mg/kg, ip measured at 0.5 hrs post dose; assay type: functional, organism-based; in short: as §2

Compound	Activity [1]	Activity (Mus musculus [2])	Activity (Mus musculus [3])	Activity index [4]	Activity [5]	inhibition (INH) (Salmonella typhimurium [6]) [%]	Activity (Mus musculus [7])	Activity (Mus musculus [8])	Retention_time [9] [min]	Activity [10]	Activity [11]	inhibition (INH) (Salmonella typhimurium [12]) [%]	Activity (Mus musculus [13])	Activity (Rattus norvegicus)	Activity [14]	Activity [15]	Activity [16]	Activity index [17]	Activity [18]	Activity (Mus musculus [19])	further results
CCC(O)CNC(=O)COc1c(C)cccc1C (stereo unspecified)	Non-Toxic	inactive	inactive	0.7 to 1.7	Non-Toxic	11	inactive	inactive	5.15	Non-Toxic	Non-Toxic	51	inactive	inactive	Non-Toxic	Toxic	Non-Toxic	0.7 to 1.7	Non-Toxic	inactive	inhibition (INH) (Salmonella typhimurium [20]): 21%; Activity (Mus musculus [21]): inactive; inhibition (INH) (Salmonella typhimurium [22]): 27%; Activity [23]: Non-Toxic; Activity [24]: Non-Toxic; inhibition (INH) (Salmonella typhimurium [25]): 47%; Activity (Mus musculus [26]): inactive; Activity (Mus musculus [27]): inactive
Cc1cccc(C)c1OCC(=O)N[C@H](C)CO	Non-Toxic	inactive	inactive	0.7 to 1.7	Non-Toxic	38	inactive	inactive	4.73	Non-Toxic	Non-Toxic	43	inactive	inactive	Non-Toxic	Non-Toxic	Non-Toxic	0.7 to 1.7	Non-Toxic	inactive	inhibition (INH) (Salmonella typhimurium [20]): 57%; Activity (Mus musculus [21]): inactive; inhibition (INH) (Salmonella typhimurium [22]): 31%; Activity [23]: Non-Toxic; Activity [24]: Non-Toxic; inhibition (INH) (Salmonella typhimurium [25]): 40%; Activity (Mus musculus [26]): inactive; Activity (Mus musculus [27]): inactive
